Test results taken from ChEMBL document CHEMBL3525967, “In vitro glucuronidation of the antibacterial triclocarban and its oxidative metabolites” (Drug Metab Dispos, 2012).
One block for each compound: values may come before it.

How the values were obtained:
Format in all cases: ADME
Liver microsome [1] = assay: (§1) Drug metabolism in Sprague-Dawley rat liver microsomes after 30 mins by LC-ESI-MS analysis; details: microsomes, 0.5 h
In short: (§2)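 2'-OH-TCC at 0.2, 0.5, 1, 2, 3, 5, 10 and 50 µM incubated with liver microsomes (alamethicin, MgCl2, saccharolactone, UDPGA; 37 °C), sampled at 5, 10, 15 and 30 min. Samples ≥5 µM diluted 1:9 in ACN; LC-ESI-MS. KM and vmax fitted from rate vs concentration; intrinsic clearance derived from these; mean and SD of three.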

[2] = as §1; details: Sprague-Dawley, liver microsomes; in short: as §2
Liver microsome [3] = assay: (§3) Drug metabolism in human liver microsomes after 30 mins by LC-ESI-MS analysis; details: microsomes, 0.5 h; in short: as §2
[4] = as §3; details: liver microsomes; in short: as §2
Liver microsome [5] = assay: Drug metabolism in Sprague-Dawley rat liver microsomes assessed as retention time at 10 uM by LC-UV-MS method in presence of UDPGA
[6] = Drug metabolism in B6C3F1 mouse liver microsomes assessed as N'-glucuronide-triclocarban formation incubated for 5 mins prior to UDPGA addition measured after 5 to 30 mins by LC-UV analysis
In short: (§4)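 Microsomes or UGT Supersomes (5 µg protein) were held 15 min on ice with alamethicin in 100 mM potassium phosphate pH 7.4. TCC was added at 10 µM (2% DMSO) with 10 mM MgCl2 and 10 mM saccharolactone, pre-warmed 5 min at 37 °C, then started with UDPGA. Samples at 5, 10, 15 and 30 min were quenched in ACN. Product was read by LC-UV at 265 nm; rate came from regression over time, three incubations.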

[7] = biological target: T1, UDP-glucuronosyltransferase 2B4 (Homo sapiens, UniProt P06133); assay: Drug metabolism assessed as human UGT2B4-mediated N-glucuronide-triclocarban formation expressed in baculovirus infected insect sf9 cells incubated for 5 mins prior to UDPGA addition measured after 5 to 30 mins by LC-UV analysis; in short: as §4
T1 sequence (P06133 whole entry): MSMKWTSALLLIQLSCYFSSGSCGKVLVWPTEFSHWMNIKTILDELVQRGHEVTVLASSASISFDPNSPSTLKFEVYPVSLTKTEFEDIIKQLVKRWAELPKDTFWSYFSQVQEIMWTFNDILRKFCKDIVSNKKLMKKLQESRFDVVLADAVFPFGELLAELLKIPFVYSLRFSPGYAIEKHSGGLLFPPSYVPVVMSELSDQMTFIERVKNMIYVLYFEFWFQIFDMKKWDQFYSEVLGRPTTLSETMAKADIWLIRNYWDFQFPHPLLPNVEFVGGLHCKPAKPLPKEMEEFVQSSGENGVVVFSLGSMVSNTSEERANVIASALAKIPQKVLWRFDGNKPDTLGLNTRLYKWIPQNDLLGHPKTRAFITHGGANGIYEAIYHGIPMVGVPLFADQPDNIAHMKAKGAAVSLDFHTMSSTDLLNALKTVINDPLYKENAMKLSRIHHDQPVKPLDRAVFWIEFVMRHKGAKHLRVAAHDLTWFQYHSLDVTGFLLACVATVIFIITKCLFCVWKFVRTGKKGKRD

[8] = biological target: T2, UDP-glucuronosyltransferase 1A3 (Homo sapiens, UniProt P35503); assay: Drug metabolism assessed as human UGT1A3-mediated N-glucuronide-triclocarban formation expressed in baculovirus infected insect sf9 cells incubated for 5 mins prior to UDPGA addition measured after 5 to 30 mins by LC-UV analysis; in short: as §4
T2 sequence (P35503 whole entry): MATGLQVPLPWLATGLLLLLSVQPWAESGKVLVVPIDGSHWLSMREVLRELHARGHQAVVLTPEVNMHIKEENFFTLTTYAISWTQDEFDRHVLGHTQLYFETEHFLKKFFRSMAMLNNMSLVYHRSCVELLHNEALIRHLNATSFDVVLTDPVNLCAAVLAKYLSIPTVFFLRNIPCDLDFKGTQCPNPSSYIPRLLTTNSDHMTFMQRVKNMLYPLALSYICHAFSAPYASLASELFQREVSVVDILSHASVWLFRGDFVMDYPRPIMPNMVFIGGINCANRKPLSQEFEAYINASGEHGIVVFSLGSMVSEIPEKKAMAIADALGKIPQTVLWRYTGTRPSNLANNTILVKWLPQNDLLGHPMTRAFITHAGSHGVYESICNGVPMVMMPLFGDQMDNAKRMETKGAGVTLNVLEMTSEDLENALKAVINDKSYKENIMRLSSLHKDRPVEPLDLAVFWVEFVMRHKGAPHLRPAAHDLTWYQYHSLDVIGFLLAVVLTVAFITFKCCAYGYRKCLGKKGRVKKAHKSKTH

[9] = Drug metabolism in human kidney microsomes assessed as N'-glucuronide-triclocarban formation incubated for 5 mins prior to UDPGA addition measured after 30 mins by LC-UV-ESI-MS/MS analysis; details: 0.5 h
In short: (§5)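 Pooled human kidney or liver microsomes (liver: 25 mixed-gender donors), 5 µg protein, in 200 µL 100 mM potassium phosphate pH 7.4. Alamethicin pre-treated on ice 15 min. Final 10 µM TCC (2% DMSO), with 10 mM MgCl2 and 10 mM saccharolactone, preincubated 5 min at 37 °C. Started with UDPGA (20 mM stock). Sampled at 5, 10, 15 and 30 min into ACN containing 1 µM DCC internal standard.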

[10] = Drug metabolism in human kidney microsomes assessed as N-glucuronide-triclocarban formation incubated for 5 mins prior to UDPGA addition measured after 30 mins by LC-UV-ESI-MS/MS analysis; details: 0.5 h; in short: as §5
[11] = biological target: T3, UDP-glucuronosyltransferase 1A10 (Homo sapiens, UniProt Q9HAW8); assay: Drug metabolism assessed as human UGT1A10-mediated N'-glucuronide-triclocarban formation expressed in baculovirus infected insect sf9 cells incubated for 5 mins prior to UDPGA addition measured after 5 to 30 mins by LC-UV analysis; in short: as §4
T3 sequence (Q9HAW8 whole entry): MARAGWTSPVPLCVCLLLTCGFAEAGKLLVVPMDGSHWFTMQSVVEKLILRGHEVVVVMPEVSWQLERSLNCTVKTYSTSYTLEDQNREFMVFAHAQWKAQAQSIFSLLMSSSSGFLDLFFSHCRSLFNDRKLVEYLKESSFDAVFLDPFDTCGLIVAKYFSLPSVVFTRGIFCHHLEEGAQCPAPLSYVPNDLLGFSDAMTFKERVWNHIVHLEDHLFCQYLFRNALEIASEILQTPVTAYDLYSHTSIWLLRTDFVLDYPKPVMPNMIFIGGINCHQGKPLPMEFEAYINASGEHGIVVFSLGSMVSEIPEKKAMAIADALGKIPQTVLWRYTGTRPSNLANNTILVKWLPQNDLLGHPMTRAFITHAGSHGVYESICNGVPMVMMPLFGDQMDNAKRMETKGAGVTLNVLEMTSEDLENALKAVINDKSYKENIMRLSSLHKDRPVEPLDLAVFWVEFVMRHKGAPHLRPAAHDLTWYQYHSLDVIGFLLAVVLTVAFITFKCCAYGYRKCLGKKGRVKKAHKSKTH

[12] = biological target: T1, UDP-glucuronosyltransferase 2B4; assay: Drug metabolism assessed as human UGT2B4-mediated N'-glucuronide-triclocarban formation expressed in baculovirus infected insect sf9 cells incubated for 5 mins prior to UDPGA addition measured after 5 to 30 mins by LC-UV analysis; in short: as §4

- Vmax (Liver microsome [1]): 9.42 nmol/min/mg
- Km at 0.5 h [2]: 3.29 µM
- Vmax (Liver microsome [3]): 5.37 nmol/min/mg
- Km at 0.5 h [4]: 3.08 µM
SMILES: O=C(Nc1ccc(Cl)c(Cl)c1)Nc1ccc(Cl)cc1O

- Retention_time (Liver microsome [5]): 2.26 min
SMILES: O=C(Nc1ccc(Cl)c(O)c1)Nc1ccc(Cl)c(Cl)c1

SMILES: O=C(Nc1ccc(Cl)cc1)Nc1ccc(Cl)c(Cl)c1 [TRICLOCARBAN]
- Drug metabolism [6]: metabolite_not_detected
- Drug metabolism [7]: metabolite_not_detected
- Drug metabolism [8]: metabolite_not_detected
- Drug metabolism [9]: metabolite_detected
- Drug metabolism [10]: metabolite_detected
- Drug metabolism [11]: metabolite_not_detected
- Drug metabolism [12]: metabolite_not_detected
